In ChEMBL document CHEMBL4145497, “Discovery of 2-aminothiazolyl berberine derivatives as effectively antibacterial agents toward clinically drug-resistant Gram-negative Acinetobacter baumanii” (Eur J Med Chem, 2018):
Values after ≈ are worked out from the molar mass of the structure shown.

How the values were obtained:
Escherichia coli = test: Antibacterial activity against Escherichia coli DH52 after 18 to 24 hrs by CLSI two fold serial dilution method; type: functional
Micrococcus luteus = test: Antibacterial activity against Micrococcus luteus ATCC 4698 after 18 to 24 hrs by CLSI two fold serial dilution method; type: functional
[1] = Aqueous solubility of the compound in phosphate buffer at pH 7.4 after 3 hrs by UV detection assay; type: physicochemical
Outline: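 Water solubility measured at physiological pH, with berberine as the control.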

Cyberlindnera jadinii = test: Antifungal activity against Candida utilis ATCC 9950 by CLSI two fold serial dilution method; type: functional; conditions: Williopsis jadinii
Staphylococcus aureus = test: Antibacterial activity against Staphylococcus aureus ATCC 25923 after 18 to 24 hrs by CLSI two fold serial dilution method; type: functional
Pseudomonas aeruginosa = test: Antibacterial activity against Pseudomonas aeruginosa ATCC 27853 after 18 to 24 hrs by CLSI two fold serial dilution method; type: functional
Aspergillus flavus = test: Antifungal activity against Aspergillus flavus ATCC 204304 by CLSI two fold serial dilution method; type: functional
Candida albicans = test: Antifungal activity against Candida albicans ATCC 76615 by CLSI two fold serial dilution method; type: functional
Bacillus subtilis = test: Antibacterial activity against Bacillus subtilis ATCC 21216 after 18 to 24 hrs by CLSI two fold serial dilution method; type: functional
Candida parapsilosis = test: Antifungal activity against Candida parapsilosis ATCC 22019 by CLSI two fold serial dilution method; type: functional; conditions: Lodderomyces parapsilosis
Pichia norvegensis = test: Antifungal activity against Candida mycoderma ATCC 96918 by CLSI two fold serial dilution method; type: functional
Saccharomyces cerevisiae = test: Antifungal activity against Saccharomyces cerevisiae ATCC 9763 by CLSI two fold serial dilution method; type: functional

| SMILES | MIC (Escherichia coli) | MIC (Micrococcus luteus) | solubility at 3 h [1] | MIC (Cyberlindnera jadinii) | MIC (Staphylococcus aureus) | MIC (Pseudomonas aeruginosa) | MIC (Aspergillus flavus) | MIC (Candida albicans) | MIC (Bacillus subtilis) | MIC (Candida parapsilosis) | MIC (Pichia norvegensis) | MIC (Saccharomyces cerevisiae) |
| --- | --- | --- | --- | --- | --- | --- | --- | --- | --- | --- | --- | --- |
| COc1cc(/C=N/Nc2nccs2)c2c(c1OCc1ccccc1F)CN1CCc3cc4c(cc3C1C2)OCO4 (stereo not drawn) | 230 µM (≈ 128 µg/mL) | 230 µM (≈ 128 µg/mL) | 374 to 3190 µg/mL (≈ 0.669 to 5.71 mM) | 460 µM (≈ 257 µg/mL) | 60 µM (≈ 33.5 µg/mL) | 460 µM (≈ 257 µg/mL) | 920 µM (≈ 514 µg/mL) | 230 µM (≈ 128 µg/mL) | 460 µM (≈ 257 µg/mL) | 230 µM (≈ 128 µg/mL) | 460 µM (≈ 257 µg/mL) | 920 µM (≈ 514 µg/mL) |
| CCCCCCCCCCOc1c(OC)cc(/C=N/Nc2nccs2)c2c1CN1CCc3cc4c(cc3C1C2)OCO4 (stereo not drawn) | 220 µM (≈ 130 µg/mL) | 220 µM (≈ 130 µg/mL) | 61 µg/mL (≈ 0.103 mM) | 220 µM (≈ 130 µg/mL) | 110 µM (≈ 65 µg/mL) | 220 µM (≈ 130 µg/mL) | 430 µM (≈ 254 µg/mL) | 220 µM (≈ 130 µg/mL) | 220 µM (≈ 130 µg/mL) | 220 µM (≈ 130 µg/mL) | 430 µM (≈ 254 µg/mL) | 430 µM (≈ 254 µg/mL) |
| COc1cc(/C=N/Nc2nccs2)c2c(c1OCc1ccccc1Cl)CN1CCc3cc4c(cc3C1C2)OCO4 (stereo not drawn) | 450 µM (≈ 259 µg/mL) | 890 µM (≈ 512 µg/mL) | 374 to 3190 µg/mL (≈ 0.65 to 5.55 mM) | 450 µM (≈ 259 µg/mL) | 110 µM (≈ 63.3 µg/mL) | 450 µM (≈ 259 µg/mL) | 890 µM (≈ 512 µg/mL) | 450 µM (≈ 259 µg/mL) | 220 µM (≈ 127 µg/mL) | 110 µM (≈ 63.3 µg/mL) | 110 µM (≈ 63.3 µg/mL) | 890 µM (≈ 512 µg/mL) |
| COc1cc(/C=N/Nc2nccs2)c2c(c1OCc1cccc(Cl)c1)CN1CCc3cc4c(cc3C1C2)OCO4 (stereo not drawn) | 890 µM (≈ 512 µg/mL) | 220 µM (≈ 127 µg/mL) | 374 to 3190 µg/mL (≈ 0.65 to 5.55 mM) | 450 µM (≈ 259 µg/mL) | 220 µM (≈ 127 µg/mL) | 220 µM (≈ 127 µg/mL) | 450 µM (≈ 259 µg/mL) | 450 µM (≈ 259 µg/mL) | 110 µM (≈ 63.3 µg/mL) | 60 µM (≈ 34.5 µg/mL) | 220 µM (≈ 127 µg/mL) | 890 µM (≈ 512 µg/mL) |
| COc1cc(/C=N/Nc2nccs2)c2c(c1OCc1ccc([N+](=O)[O-])cc1)CN1CCc3cc4c(cc3C1C2)OCO4 (stereo not drawn) | 440 µM (≈ 258 µg/mL) | 220 µM (≈ 129 µg/mL) | 374 to 3190 µg/mL (≈ 0.639 to 5.45 mM) | 440 µM (≈ 258 µg/mL) | 110 µM (≈ 64.4 µg/mL) | 50 µM (≈ 29.3 µg/mL) | 870 µM (≈ 510 µg/mL) | 220 µM (≈ 129 µg/mL) | 110 µM (≈ 64.4 µg/mL) | 7 µM (≈ 4.1 µg/mL) | 220 µM (≈ 129 µg/mL) | 440 µM (≈ 258 µg/mL) |
| COc1cc(/C=N/Nc2nccs2)c2c(c1OCc1ccccc1)CN1CCc3cc4c(cc3C1C2)OCO4 (stereo not drawn) | 950 µM (≈ 514 µg/mL) | 240 µM (≈ 130 µg/mL) | 374 to 3190 µg/mL (≈ 0.692 to 5.9 mM) | 470 µM (≈ 254 µg/mL) | 240 µM (≈ 130 µg/mL) | 240 µM (≈ 130 µg/mL) | 950 µM (≈ 514 µg/mL) | 470 µM (≈ 254 µg/mL) | 470 µM (≈ 254 µg/mL) | 60 µM (≈ 32.4 µg/mL) | 60 µM (≈ 32.4 µg/mL) | 950 µM (≈ 514 µg/mL) |

Now those with a lower MIC (Escherichia coli), led by results:

| MIC (Escherichia coli) | MIC (Micrococcus luteus) | solubility at 3 h [1] | MIC (Cyberlindnera jadinii) | MIC (Staphylococcus aureus) | MIC (Pseudomonas aeruginosa) | MIC (Aspergillus flavus) | MIC (Candida albicans) | MIC (Bacillus subtilis) | MIC (Candida parapsilosis) | MIC (Pichia norvegensis) | MIC (Saccharomyces cerevisiae) | SMILES |
| --- | --- | --- | --- | --- | --- | --- | --- | --- | --- | --- | --- | --- |
| 110 µM (≈ 63.3 µg/mL) | 220 µM (≈ 127 µg/mL) | 374 to 3190 µg/mL (≈ 0.65 to 5.55 mM) | 220 µM (≈ 127 µg/mL) | 450 µM (≈ 259 µg/mL) | 220 µM (≈ 127 µg/mL) | 890 µM (≈ 512 µg/mL) | 450 µM (≈ 259 µg/mL) | 450 µM (≈ 259 µg/mL) | 60 µM (≈ 34.5 µg/mL) | 450 µM (≈ 259 µg/mL) | 890 µM (≈ 512 µg/mL) | COc1cc(/C=N/Nc2nccs2)c2c(c1OCc1ccc(Cl)cc1)CN1CCc3cc4c(cc3C1C2)OCO4 (stereo not drawn) |
| 70 µM (≈ 33.5 µg/mL) | 530 µM (≈ 254 µg/mL) | 10200 µg/mL (≈ 21.3 mM) | 540 µM (≈ 258 µg/mL) | 70 µM (≈ 33.5 µg/mL) | 70 µM (≈ 33.5 µg/mL) | 540 µM (≈ 258 µg/mL) | 70 µM (≈ 33.5 µg/mL) | 530 µM (≈ 254 µg/mL) | 30 µM (≈ 14.4 µg/mL) | 540 µM (≈ 258 µg/mL) | 1070 µM (≈ 512 µg/mL) | CCOc1c(OC)cc(/C=N/Nc2nccs2)c2c1CN1CCc3cc4c(cc3C1C2)OCO4 (stereo not drawn) |
| 60 µM (≈ 30.4 µg/mL) | 250 µM (≈ 127 µg/mL) | 7020 to 10200 µg/mL (≈ 13.9 to 20.1 mM) | 250 µM (≈ 127 µg/mL) | 60 µM (≈ 30.4 µg/mL) | 250 µM (≈ 127 µg/mL) | 510 µM (≈ 258 µg/mL) | 250 µM (≈ 127 µg/mL) | 250 µM (≈ 127 µg/mL) | 8 µM (≈ 4.05 µg/mL) | 250 µM (≈ 127 µg/mL) | 510 µM (≈ 258 µg/mL) | CCCCOc1c(OC)cc(/C=N/Nc2nccs2)c2c1CN1CCc3cc4c(cc3C1C2)OCO4 (stereo not drawn) |
